In ChEMBL document CHEMBL5131571, “Design, Synthesis, and Evaluation of Lung-Retentive Prodrugs for Extending the Lung Tissue Retention of Inhaled Drugs” (J Med Chem, 2022):

Columns and labels:
[1] = Plasma concentration in Crl Sprague-Dawley rat at 0.2 mg/kg, IT measured at 0.5 hrs by LC-MS/MS analysis; type: ADME, organism-based
In short: (§1)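 Male Sprague Dawley rats, n = 3 per time point, given a single intratracheal dose of 0.2 mg/kg at 1 mL/kg in 5% ethanol in pH 6.5 PBS. Serial blood into EDTA, centrifuged for plasma. At 24 h, lungs taken after CO2 euthanasia, rinsed, blotted, weighed, snap-frozen and homogenized. Methanol/acetonitrile protein precipitation with imipramine internal standard. Quantified by LC–MS/MS.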

[2] = Plasma concentration in Crl Sprague-Dawley rat at 0.2 mg/kg, IT measured at 3 to 24 hrs by LC-MS/MS analysis; type: ADME, organism-based; conditions: in vivo, other, time 3-24 hrs; in short: as §1
[3] = Drug concentration in lung of Crl Sprague-Dawley rat at 0.2 mg/kg, IT measured at 24 hrs by LC-MS/MS analysis; type: ADME, organism-based; conditions: read-out: Ct; in short: as §1
[4] = Plasma concentration in Crl Sprague-Dawley rat at 0.2 mg/kg, IT measured at 0.25 hrs by LC-MS/MS analysis; type: ADME, organism-based; in short: as §1
[5] = Protein binding to Crl Wistar Han rat lung homogenate assessed as free fraction by mass spectroscopic analysis; type: ADME, tissue-based
In short: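 Rapid equilibrium dialysis of spiked 1 in 4 Wistar Han rat lung homogenate (1000 ng/mL) against pH 6.5 PBS, 4 h, 37 °C, orbital shaking. Recovery and time-0/240 matrix controls included. Samples matrix-matched 1:1, MeCN precipitation with labetalol/reserpine internal standards, MS quantification. Triplicate, mean ± SD.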

[6] = Plasma concentration in Crl Sprague-Dawley rat at 0.2 mg/kg, IT measured at 1 hr by LC-MS/MS analysis; type: ADME, organism-based; in short: as §1
[7] = Plasma concentration in Crl Sprague-Dawley rat at 0.2 mg/kg, IT measured at 2 hrs by LC-MS/MS analysis; type: ADME, organism-based; in short: as §1
[8] = Drug metabolism in rat lung homogenate assessed as 1-(((R)-2-amino-3,3-dimethylbutanoyl)oxy)ethyl 4-(2-hydroxy-2,2-diphenylacetoxy)piperidine-1-carboxylate intermediate formation at 1500 ng/ml by MS/MS analysis; type: ADME, tissue-based; conditions: tissue homogenate
In short: (§2)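 Wistar Han rat lung homogenized, then diluted 1 in 4 by mass with water (pH 6.8). Incubated at nominal 1500 ng/mL, 37 °C. Breakdown followed over 1500 min by MS/MS against authenticated samples of prodrug, intermediate and parent.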

[9] = Drug metabolism in rat lung homogenate assessed as piperidin-4-yl-2-hydroxy-2,2-diphenylacetate formation at 1500 ng/ml by MS/MS analysis; type: ADME, tissue-based; conditions: tissue homogenate; in short: as §2
[10] = Stability in Crl Wistar Han rat blood at pH 7.2 assessed as half life by mass spectroscopic analysis; type: ADME, tissue-based
In short: (§3)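 1000 ng/mL final (from 200 μg/mL D6-DMSO stock) in prewarmed matrix at 37 °C with continuous shaking, triplicate. Matrices: pH 6.5 or 7.4 phosphate buffer, 1 in 4 water-diluted Wistar Han lung homogenate (pH 6.8), or fresh rat blood. Timed aliquots quenched in MeCN with labetalol/reserpine internal standards. Half-life by MS, mean ± SD.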

[11] = Stability of compound in PBS at pH 7.4 assessed as half life by LC-MS analysis; type: physicochemical; in short: as §3
[12] = Stability in Crl Wistar Han rat lung homogenate at pH 6.8 assessed as half life by mass spectroscopic analysis; type: ADME, tissue-based; in short: as §3
[13] = Stability of compound in PBS at pH 6.5 assessed as half life by LC-MS analysis; type: physicochemical; in short: as §3
[14] = Drug metabolism in rat lung homogenate assessed as 1-(((S)-2-Amino-3,3-dimethylbutanoyl)oxy)ethyl-4-(2-hydroxy-2,2-diphenylacetoxy)piperidine-1-carboxylate Hydrochloride intermediate formation at 1500 ng/ml by MS/MS analysis; type: ADME, tissue-based; conditions: tissue homogenate; in short: as §2

Row | SMILES | concentration at 0.5 h [1] | Cp [2] | concentration at 24 h [3] | concentration at 0.25 h [4] | fraction unbound [5] | concentration at 1 h [6] | concentration at 2 h [7] | Drug metabolism [8] | Drug metabolism [9] | half-life [10] | half-life [11] | half-life [12] | half-life [13] | Drug metabolism [14]
1 | CC(OC(=O)[C@H](NC(=O)[C@@H](N)CCCCN)C(C)(C)C)OC(=O)N1CCC(OC(=O)C(O)(c2ccccc2)c2ccccc2)CC1.Cl.Cl (stereo not given in full) | 1.63 ng/mL | 1 ng/mL | 20000 ng/mL | 2.03 ng/mL | 0.005 | 2.1 ng/mL | 1.25 ng/mL | Metabolite_Notdetected | Metabolite_Detected |  |  |  |  | 
2 | CC(OC(=O)C[C@@H](N)CCCCN)OC(=O)N1CCC(OC(=O)C(O)(c2ccccc2)c2ccccc2)CC1.Cl.Cl (stereo not given in full) |  |  |  |  |  |  |  |  |  | 18 min | 354 min | 186 min | 1750 min | 
3 | CC(OC(=O)[C@@H](NC(=O)[C@@H](N)CCCCN)C(C)(C)C)OC(=O)N1CCC(OC(=O)C(O)(c2ccccc2)c2ccccc2)CC1.Cl.Cl (stereo not given in full) |  |  |  |  |  |  |  |  | Metabolite_Detected |  |  |  |  | Metabolite_Detected
